Values after ≈ are worked out from the molar mass of the structure shown. Active and inactive are the calls of the source. No cut-off for these calls is given here.
What was measured:
Candida albicans [1] = assay: Antifungal activity against Candida albicans CA-6 infected in CD1 mouse assessed as survival from fungus-induced mortality at 10 mg/kg, ip pretreated 2 hrs before fungus-challenge and once daily for 6 days; assay type: functional
In short: (§1)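 Female outbred CD1 mice, 8–10 weeks old, infected i.v. on day 0 with C. albicans CA-6 blastospores (7 × 10⁵/mouse). Given 10 mg/kg i.p. 2 h before infection, then once daily for 6 consecutive days. Vehicle was 0.2 ml 2% EtOH in saline i.p. Survival monitored over a 30-day observation period. Three repeat experiments, 4 animals/group.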

Candida albicans [2] = assay: Antifungal activity against Candida albicans CA-6 after 48 hrs by broth microdilution assay; assay type: functional; details: CA-6, 48 h
In short: (§2)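 Yeasts kept on Sabouraud agar by serial passage. A single colony was suspended in saline, washed twice, counted by hemocytometer and added at 5 × 10⁴ CFU in RPMI 1640/MOPS pH 7.0 to serial compound dilutions. Compounds were stocked in 20% ethanol. Incubation was at 37 °C. MIC is the lowest concentration giving complete growth inhibition, read visually.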

Candida albicans [3] = assay: Antifungal activity against Candida albicans CA-6 after 24 hrs by broth microdilution assay; assay type: functional; details: CA-6, 24 h; in short: as §2
Candida parapsilosis [4] = assay: Antifungal activity against Candida parapsilosis after 48 hrs by broth microdilution assay; assay type: functional; details: Lodderomyces parapsilosis; in short: as §2
Candida albicans [5] = assay: Antifungal activity against Candida albicans PCA-2 after 24 hrs by broth microdilution assay; assay type: functional; details: PCA-2, 24 h; in short: as §2
Cryptococcus neoformans [6] = assay: Antifungal activity against Cryptococcus neoformans 6995 after 48 hrs by broth microdilution assay; assay type: functional; details: Cryptococcus neoformans, 6995, 48 h
Nakaseomyces glabratus [7] = assay: Antifungal activity against Candida glabrata after 48 hrs by broth microdilution assay; assay type: functional; in short: as §2
Cryptococcus neoformans [8] = assay: Antifungal activity against Cryptococcus neoformans CAP67 after 48 hrs by broth microdilution assay; assay type: functional; details: CAP67, 48 h
Pichia kudriavzevii [9] = assay: Antifungal activity against Candida krusei after 24 hrs by broth microdilution assay; assay type: functional; in short: as §2
Candida albicans [10] = assay: Antifungal activity against Candida albicans CA-6 infected in CD1 mouse assessed as reduction of fungal burden in kidneys treated with 0.3 ml serum of 10 mg/kg, ip dosed mouse collected after 1 hr determined 7 days post-infection; assay type: functional, organism-based; parameters: dose 10 mg/kg; details: Kidney
In short: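 Donor mice received 10 mg/kg i.p. or vehicle (0.2 ml 2% EtOH in saline); serum was collected 1 h later. Recipient CD1 mice received 0.3 ml serum i.p. 1 h before i.v. challenge with 7 × 10⁵ CA-6 per mouse. Kidney CFU were counted on Sabouraud agar 7 days after challenge.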

Nakaseomyces glabratus [11] = assay: Antifungal activity against Candida glabrata after 24 hrs by broth microdilution assay; assay type: functional; in short: as §2
Candida albicans [12] = assay: Antifungal activity against Candida albicans CA-6 infected in CD1 mouse assessed as reduction of fungal burden in kidneys at 10 mg/kg, ip pretreated 2 hrs before fungus-challenge and once daily for 6 days measured 7 days post-infection; assay type: functional, organism-based; parameters: dose 10 mg/kg; details: Kidney
In short: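 Female outbred CD1 mice, 8–10 weeks old, were infected i.v. on day 0 with 2.5 × 10⁵ CA-6 blastospores. Dosing was 10 mg/kg i.p. 2 h before challenge, then daily for 6 days; vehicle was 0.2 ml 2% EtOH in saline i.p. At day 7, kidney homogenates were serially diluted and plated on Sabouraud agar for CFU. Three experiments, 4 mice/group.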

Candida albicans [13] = assay: Antifungal activity against Candida albicans CA-6 infected in CD1 mouse assessed as reduction of inflammatory foci in kidney at 10 mg/kg, ip pretreated 2 hrs before fungus-challenge and once daily for 6 days measured 7 days post-infection by periodic acid-Schiff staining; assay type: functional, organism-based; parameters: dose 10 mg/kg
In short: (§3)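 CD1 mice were challenged i.v. with 7 × 10⁵ CA-6 per mouse. Dosing was 10 mg/kg 2 h before challenge, then once daily for 6 days. Kidneys were excised 7 days post-infection, formalin-fixed and paraffin-embedded. Sections were stained with periodic acid-Schiff and assessed histologically for fungal cells and inflammatory foci.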

Pichia kudriavzevii [14] = assay: Antifungal activity against Candida krusei after 48 hrs by broth microdilution assay; assay type: functional; in short: as §2
Candida albicans [15] = assay: Antifungal activity against Candida albicans PCA-2 after 48 hrs by broth microdilution assay; assay type: functional; details: PCA-2, 48 h; in short: as §2
Candida albicans [16] = assay: Antifungal activity against Candida albicans CA-6 infected in CD1 mouse assessed as reduction fungal cell number in kidney at 10 mg/kg, ip pretreated 2 hrs before fungus-challenge and once daily for 6 days measured 7 days post-infection by periodic acid-Schiff staining; assay type: functional, organism-based; parameters: dose 10 mg/kg; in short: as §3
Candida parapsilosis [17] = assay: Antifungal activity against Candida parapsilosis after 24 hrs by broth microdilution assay; assay type: functional; details: Lodderomyces parapsilosis; in short: as §2
Candida albicans [18] = assay: Antifungal activity against Candida albicans CA-6 infected in CD1 mouse assessed as survival days in 30 days observation period at 10 mg/kg, ip pretreated 2 hrs before fungus-challenge and once daily for 6 days; assay type: functional; details: route intraperitoneal; in short: as §1

| SMILES | Activity (Candida albicans [1]; route intraperitoneal) [%] | MIC (Candida albicans [2]) [µg/mL] | MIC (Candida albicans [3]) [µg/mL] | MIC (Candida parapsilosis [4]) [µg/mL] | MIC (Candida albicans [5]) [µg/mL] | MIC (Cryptococcus neoformans [6]) [µg/mL] | MIC (Nakaseomyces glabratus [7]) [µg/mL] | MIC (Cryptococcus neoformans [8]) [µg/mL] | MIC (Pichia kudriavzevii [9]) [µg/mL] | Activity (Candida albicans [10]) | MIC (Nakaseomyces glabratus [11]) [µg/mL] | Activity (Candida albicans [12]) | Activity (Candida albicans [13]) | MIC (Pichia kudriavzevii [14]) [µg/mL] | MIC (Candida albicans [15]) [µg/mL] | Activity (Candida albicans [16]) | MIC (Candida parapsilosis [17]) [µg/mL] | Activity (Candida albicans [1]) | Activity (Candida albicans [18]) [days] |
| --- | --- | --- | --- | --- | --- | --- | --- | --- | --- | --- | --- | --- | --- | --- | --- | --- | --- | --- | --- |
| CCCCC1Oc2ccc(OC[C@@H]3CO[C@](Cn4ccnc4)(c4ccc(Cl)cc4Cl)O3)cc2N(C)C1=O (relative stereo) | 50 | 0.49 (≈ 0.897 µM) | 0.49 (≈ 0.897 µM) | 500 (≈ 915 µM) | > 500 | 7.8 (≈ 14.3 µM) | > 500 | 3.9 (≈ 7.14 µM) | 3.9 (≈ 7.14 µM) | Active | 62.5 (≈ 114 µM) | Active | Active | 7.8 (≈ 14.3 µM) | > 500 | Active | 125 (≈ 229 µM) |  |  |
| CN1C(=O)COc2ccc(OC[C@@H]3CO[C@](Cn4ccnc4)(c4ccc(Cl)cc4Cl)O3)cc21 (relative stereo) |  | 0.49 (≈ 0.999 µM) | 0.49 (≈ 0.999 µM) | > 500 | > 500 | 1.95 (≈ 3.98 µM) | 250 (≈ 510 µM) | 0.03 (≈ 0.0612 µM) | 15.6 (≈ 31.8 µM) |  | 15.6 (≈ 31.8 µM) |  |  | > 500 | > 500 |  | > 500 | inactive |  |
| CN1C(=O)COc2ccc(OC[C@H]3CO[C@](Cn4ccnc4)(c4ccc(Cl)cc4Cl)O3)cc21 (relative stereo) |  | 0.49 (≈ 0.999 µM) | 0.49 (≈ 0.999 µM) | > 500 | > 500 | 0.24 (≈ 0.489 µM) | > 500 | 0.0019 (≈ 0.00387 µM) | 15.6 (≈ 31.8 µM) |  | 7.8 (≈ 15.9 µM) |  |  | > 500 | > 500 |  | 250 (≈ 510 µM) | inactive |  |
| CCCCC1Oc2ccc(OC[C@H]3CO[C@](Cn4ccnc4)(c4ccc(Cl)cc4Cl)O3)cc2N(C)C1=O (relative stereo) |  | 0.49 (≈ 0.897 µM) | 0.49 (≈ 0.897 µM) | 31.2 (≈ 57.2 µM) | 125 (≈ 229 µM) | 7.8 (≈ 14.3 µM) | 125 (≈ 229 µM) | 1.95 (≈ 3.57 µM) | 3.9 (≈ 7.14 µM) | Active | 31.2 (≈ 57.2 µM) | Active | Active | 3.9 (≈ 7.14 µM) | 125 (≈ 229 µM) | Active | 31.2 (≈ 57.2 µM) |  | 23 |
| OC(Cn1cncn1)(Cn1cncn1)c1ccc(F)cc1F [FLUCONAZOLE] | 75 | < 0.0076 | < 0.0076 | 15.6 (≈ 50.9 µM) | > 500 | 3.9 (≈ 12.7 µM) | 250 (≈ 816 µM) | 0.49 (≈ 1.6 µM) | 250 (≈ 816 µM) | Active | 125 (≈ 408 µM) | Active | Active | > 500 | > 500 | Active | 7.8 (≈ 25.5 µM) |  |  |
| CC(=O)N1CCN(c2ccc(OCC3COC(Cn4ccnc4)(c4ccc(Cl)cc4Cl)O3)cc2)CC1 (centres undefined) [KETOCONAZOLE] |  | < 0.0076 | < 0.0076 | 0.00095 (≈ 0.00179 µM) | 15.6 (≈ 29.4 µM) | 0.00095 (≈ 0.00179 µM) | 1.95 (≈ 3.67 µM) | 0.00012 (≈ 0.000226 µM) | 0.49 (≈ 0.922 µM) |  | 0.12 (≈ 0.226 µM) |  |  | 0.97 (≈ 1.83 µM) | 15.6 (≈ 29.4 µM) |  | < 6e-05 |  |  |

From ChEMBL document CHEMBL1158430, “Bulky 1,4-benzoxazine derivatives with antifungal activity” (2009)
